Measurements: ChEMBL document CHEMBL4385668, “Synthesis and in vitro anticancer activity of new gemcitabine-nucleoside analogue dimers containing methyltriazole or ester-methyltriazole linker” (Bioorg Med Chem Lett, 2019)

Key:
HeLa = assay: Cytotoxicity in human HeLa cells assessed as reduction in cell viability incubated for 72 hrs by SRB assay; assay type: functional, cell-based
Procedure, shortened: (§1)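 SRB assay of cell viability in human cancer lines (HeLa, KB, A549, U87, HepG2) and normal dermal fibroblasts (HDF). IC50 values are […] of three independent experiments.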

KB = assay: Cytotoxicity in human KB cells assessed as reduction in cell viability incubated for 72 hrs by SRB assay; assay type: functional, cell-based; procedure, shortened: as §1
A549 = assay: Cytotoxicity in human A549 cells assessed as reduction in cell viability incubated for 72 hrs by SRB assay; assay type: functional, cell-based; settings: A549, 72 h; procedure, shortened: as §1
U-87 MG = assay: Cytotoxicity in human U87 cells assessed as reduction in cell viability incubated for 72 hrs by SRB assay; assay type: functional, cell-based, U-87MG ATCC; procedure, shortened: as §1
HepG2 = assay: Cytotoxicity in human HepG2 cells assessed as reduction in cell viability incubated for 72 hrs by SRB assay; assay type: functional, cell-based; settings: HepG2, 72 h; procedure, shortened: as §1
NHDF = assay: Cytotoxicity in human NHDF cells assessed as reduction in cell viability incubated for 72 hrs by SRB assay; assay type: cell-based; procedure, shortened: as §1
[1] = Selectivity index, ratio of IC50 for cytotoxicity in human NHDF cells to IC50 for cytotoxicity in human HeLa cells
Procedure, shortened: (§2)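 Selectivity index is the IC50 in normal HDF fibroblasts divided by the IC50 in the given cancer line.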

[2] = Selectivity index, ratio of IC50 for cytotoxicity in human NHDF cells to IC50 for cytotoxicity in human KB cells; procedure, shortened: as §2
[3] = Selectivity index, ratio of IC50 for cytotoxicity in human NHDF cells to IC50 for cytotoxicity in human A549 cells; procedure, shortened: as §2
[4] = Selectivity index, ratio of IC50 for cytotoxicity in human NHDF cells to IC50 for cytotoxicity in human U87 cells; procedure, shortened: as §2
[5] = Selectivity index, ratio of IC50 for cytotoxicity in human NHDF cells to IC50 for cytotoxicity in human HepG2 cells; procedure, shortened: as §2
[6] = Drug level in human HeLa cells treated with 1-(3'-Deoxythymidin-3'-yl)-4-[methyloxycarbonyl-(2'-deoxy-2',2'-difluorocytidin-4N-yl)]-1H-1,2,3-triazole assessed as compound release incubated for 12 hrs by HPLC/MS method; assay type: ADME, cell-based
Procedure, shortened: (§3)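 HeLa cells were incubated with the dimer at 37 °C for 12 h. Cell lysate was analysed by HPLC/MS for released gemcitabine, the deamination product dFdU and the thymidine-triazole fragment. A separately synthesized sample of the thymidine-triazole fragment was used as the reference.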

[7] = Drug metabolism in human HeLa cells assessed as gemcitabine release incubated for 12 hrs by HPLC/MS method; assay type: ADME, cell-based; procedure, shortened: as §3
[8] = Drug metabolism in human HeLa cells assessed as 2',2'-difluoro-2'-deoxyuridine release incubated for 12 hrs by HPLC/MS method; assay type: ADME, cell-based; procedure, shortened: as §3

Row | Drug uptake [6] | Drug metabolism [7] | Drug metabolism [8] | SMILES | IC50 (HeLa) [µM] | IC50 (KB) [µM] | IC50 (A549) [µM] | IC50 (U-87 MG) [µM] | IC50 (HepG2) [µM] | IC50 (NHDF) [µM] | Ratio IC50 [1] | Ratio IC50 [2] | Ratio IC50 [3] | Ratio IC50 [4] | Ratio IC50 [5]
1 |  |  |  | CC(C)(C)OC(=O)O[C@@H]1[C@@H](Cn2cc(CNc3ccn([C@@H]4O[C@H](CO)[C@@H](O)C4(F)F)c(=O)n3)nn2)O[C@@H](n2ccc(N)nc2=O)C1(F)F | 4.11 | 4.09 | 4.23 | 4.54 | 5.19 | 10.9 | 2.65 | 2.67 | 2.58 | 2.4 | 2.1
2 |  |  |  | O=C(Nc1ccn([C@@H]2O[C@H](CO)[C@@H](O)C2(F)F)c(=O)n1)OCc1cn(C[C@H]2O[C@@H](n3cc(F)c(=O)[nH]c3=O)C[C@@H]2O)nn1 | 6.7 | 6.52 | 8.01 | 7.56 | 7.66 | 10.2 |  |  |  |  | 
3 |  |  |  | O=c1[nH]c(=O)n([C@H]2C[C@H](O)[C@@H](Cn3cc(CNc4ccn([C@@H]5O[C@H](CO)[C@@H](O)C5(F)F)c(=O)n4)nn3)O2)cc1F | 78.9 | 81.5 | 79.3 | 80.3 | 78.9 | 106 |  |  |  |  | 
4 |  |  |  | O=C(Nc1ccn([C@@H]2O[C@H](Cn3cc(CNc4ccn([C@@H]5O[C@H](CO)[C@@H](O)C5(F)F)c(=O)n4)nn3)[C@@H](OC(=O)c3ccccc3)C2(F)F)c(=O)n1)c1ccccc1 | 5.41 | 5.34 | 6.01 | 5.5 | 5.82 | 14.2 |  |  |  |  | 
5 |  |  |  | Cc1cn([C@H]2C[C@H](OC(=O)OC(C)(C)C)[C@@H](Cn3cc(COC(=O)Nc4ccn([C@@H]5O[C@H](CO)[C@@H](O)C5(F)F)c(=O)n4)nn3)O2)c(=O)[nH]c1=O | 9.65 | 10.7 | 8.5 | 9.68 | 11.1 | 15 |  |  |  |  | 
6 |  |  |  | O=C(Nc1ccn([C@@H]2O[C@H](CO)[C@@H](O)C2(F)F)c(=O)n1)OCc1cn(C[C@H]2O[C@@H](n3ccc(NC(=O)c4ccccc4)nc3=O)C(F)(F)[C@@H]2OC(=O)c2ccccc2)nn1 | 3.22 | 3.13 | 3.32 | 3.41 | 3.51 | 9.12 | 2.83 | 2.91 | 2.75 | 2.67 | 2.6
7 |  |  |  | CC(C)(C)OC(=O)O[C@@H]1[C@@H](Cn2cc(CNc3ccn([C@@H]4O[C@H](CO)[C@@H](O)C4(F)F)c(=O)n3)nn2)O[C@@H](n2ccc(NC(=O)OCc3ccccc3)nc2=O)C1(F)F | 3.12 | 3.09 | 3.24 | 3.81 | 3.93 | 8.12 | 2.6 | 2.63 | 2.51 | 2.13 | 2.07
8 |  |  |  | CC(C)(C)OC(=O)O[C@@H]1[C@@H](Cn2cc(COC(=O)Nc3ccn([C@@H]4O[C@H](CO)[C@@H](O)C4(F)F)c(=O)n3)nn2)O[C@@H](n2ccc(NC(=O)OCc3ccccc3)nc2=O)C1(F)F | 0.97 | 0.95 | 0.83 | 1.09 | 1.01 | 4.69 | 4.83 | 4.94 | 5.65 | 4.3 | 4.64
9 |  |  |  | CC(C)(C)OC(=O)O[C@H]1C[C@H](n2cc(F)c(=O)[nH]c2=O)O[C@@H]1Cn1cc(CNc2ccn([C@@H]3O[C@H](CO)[C@@H](O)C3(F)F)c(=O)n2)nn1 | 4.68 | 4.62 | 5.86 | 4.73 | 5.71 | 13.7 | 2.94 | 2.97 | 2.35 | 2.91 | 2.41
10 |  |  |  | Cc1cn([C@H]2C[C@H](N=[N+]=[N-])[C@@H](CO)O2)c(=O)[nH]c1=O [ZIDOVUDINE] | 10.8 | 9.77 | 11.9 | 11.9 | 13 | 14.4 | 1.34 | 1.48 | 1.22 | 1.21 | 1.11
11 |  |  |  | Nc1ccn([C@@H]2O[C@H](Cn3cc(CNc4ccn([C@@H]5O[C@H](CO)[C@@H](O)C5(F)F)c(=O)n4)nn3)[C@@H](O)C2(F)F)c(=O)n1 | 16.2 | 15.9 | 16.1 | 16.5 | 15.1 | 29.3 |  |  |  |  | 
12 |  |  |  | Nc1ccn([C@@H]2O[C@H](CO)[C@@H](O)[C@@H]2O)c(=O)n1 [CYTARABINE] |  |  | 3.47 | 2.88 |  | 4.99 | 1.41 | 1.23 | 1.44 | 1.73 | 1.75
13 |  |  |  | O=c1[nH]c(=O)n([C@H]2C[C@H](O)[C@@H](CO)O2)cc1F [FLOXURIDINE] |  |  | 5.91 | 6.14 |  | 13.1 | 2.01 | 1.5 | 2.21 | 2.13 | 1.47
14 |  |  |  | O=C(Nc1ccn([C@@H]2O[C@H](Cn3cc(CNc4ccn([C@@H]5O[C@H](CO)[C@@H](O)C5(F)F)c(=O)n4)nn3)[C@@H](O)C2(F)F)c(=O)n1)OCc1ccccc1 | 4.23 | 4.14 | 4.31 | 4.45 | 4.64 | 10.1 | 2.39 | 2.44 | 2.34 | 2.27 | 2.18
15 | Active |  |  | Cc1cn([C@H]2C[C@H](n3cc(CO)nn3)[C@@H](CO)O2)c(=O)[nH]c1=O |  |  |  |  |  |  |  |  |  |  | 
16 |  |  |  | Nc1ccn([C@@H]2O[C@H](Cn3cc(COC(=O)Nc4ccn([C@@H]5O[C@H](CO)[C@@H](O)C5(F)F)c(=O)n4)nn3)[C@@H](O)C2(F)F)c(=O)n1 | 12.4 | 11.3 | 11.4 | 12.6 | 10.8 | 15.8 |  |  |  |  | 
17 |  |  |  | Cc1cn([C@H]2C[C@H](OC(=O)OC(C)(C)C)[C@@H](Cn3cc(CNc4ccn([C@@H]5O[C@H](CO)[C@@H](O)C5(F)F)c(=O)n4)nn3)O2)c(=O)[nH]c1=O | 6.3 | 7.07 | 6.07 | 6.97 | 6.34 | 14.2 |  |  |  |  | 
18 |  |  |  | CC(C)(C)OC(=O)O[C@@H]1[C@@H](Cn2cc(COC(=O)Nc3ccn([C@@H]4O[C@H](CO)[C@@H](O)C4(F)F)c(=O)n3)nn2)O[C@@H](n2ccc(N)nc2=O)C1(F)F | 2.01 | 2.12 | 2.17 | 2.21 | 2.34 | 8.81 | 4.38 | 4.16 | 4.06 | 3.99 | 3.77
19 |  |  |  | O=C(Nc1ccn([C@@H]2O[C@H](CO)[C@@H](O)C2(F)F)c(=O)n1)OCc1cn(C[C@H]2O[C@@H](n3ccc(NC(=O)OCc4ccccc4)nc3=O)C(F)(F)[C@@H]2O)nn1 | 1.98 | 2.01 | 2.11 | 2.14 | 2.21 | 8.12 | 4.1 | 4.04 | 3.85 | 3.79 | 3.67
20 |  |  |  | Cc1cn([C@H]2C[C@H](O)[C@@H](Cn3cc(CNc4ccn([C@@H]5O[C@H](CO)[C@@H](O)C5(F)F)c(=O)n4)nn3)O2)c(=O)[nH]c1=O | 129 | 131 | 126 | 128 | 130 | 152 |  |  |  |  | 
21 | Active |  |  | Nc1ccn([C@@H]2O[C@H](CO)[C@@H](O)C2(F)F)c(=O)n1 [GEMCITABINE] | 9.42 | 8.21 | 5.05 | 5.21 | 4.9 | 19.4 | 2.07 | 2.37 | 3.85 | 3.73 | 3.97
22 |  | Metabolite_Detected | Metabolite_Notdetected | Cc1cn([C@H]2C[C@H](n3cc(CNc4ccn([C@@H]5O[C@H](CO)[C@@H](O)C5(F)F)c(=O)n4)nn3)[C@@H](CO)O2)c(=O)[nH]c1=O | 10.9 | 12.2 | 10.6 | 10.8 | 12.2 | 17.8 |  |  |  |  | 
23 |  |  |  | Cc1cn([C@H]2C[C@H](O)[C@@H](Cn3cc(COC(=O)Nc4ccn([C@@H]5O[C@H](CO)[C@@H](O)C5(F)F)c(=O)n4)nn3)O2)c(=O)[nH]c1=O | 13.5 | 13.1 | 13.4 | 13.5 | 14.6 | 16.9 |  |  |  |  | 
